Reference: ChEMBL document CHEMBL3259802, “Anticonvulsant evaluation of clubbed indole-1,2,4-triazine derivatives: a synthetic approach” (Eur J Med Chem, 2014)
Calls of active or inactive are those of the source. The rule behind the calls is not given here.

Key:
[1] = Neurotoxicity in ip dosed Swiss albino mouse measured during phase 2 trials by rotarod test; format: toxicity, organism-based; conditions: in vivo
Summary of the method: (§1)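 Phase II quantitation: groups of six mice given a range of i.p. doses until at least three points fell within 10–90% seizure protection (MES or scPTZ) or rotarod neurotoxicity, tested at time of peak effect.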

Mus musculus [2] = assay: Neurotoxicity in Swiss albino mouse assessed as motor impairment at 100 mg/kg, po by rotarod test; format: toxicity, organism-based; design: dose 100 mg/kg, route oral; conditions: in vivo
Summary of the method: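 Mice trained on rotarod (3.2 cm, 10 rpm) received 100 mg/kg orally in 0.5% sodium carboxymethylcellulose; neurotoxicity scored as percentage of animals failing to keep equilibrium on rod for 60 s.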

Mus musculus [3] = assay: Anticonvulsant activity in Swiss albino mouse assessed as protection against PTZ-induced seizure at 200 mg/kg, po administered 60 mins prior to pentylenetetrazole challenge; format: functional
Mus musculus [4] = assay: Anticonvulsant activity in Swiss albino mouse assessed as time duration of hind limb tonic extenstion at 100 mg/kg, po administered 60 mins prior to maximal electroshock exposure by MES test (reference value: 16.20 +/- 0.50 secs); format: functional, Hindlimb
Summary of the method: (§2)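 Mice (n=6/group) dosed orally at 100 mg/kg in 0.5% sodium carboxymethylcellulose 60 min before maximal electroshock (150 mA, 0.2 s, corneal electrodes). Duration of hind limb tonic extension noted; abolition scored as protection (% protected). Vehicle controls; mean ± SEM, one-way ANOVA followed by Dunnett's method.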

Mus musculus [5] = assay: Anticonvulsant activity in ip dosed Swiss albino mouse assessed as protection against maximal electroshock-induced seizure measured at the time of peak effect during phase 2 trials by MES test; format: functional; summary of the method: as §1
Mus musculus [6] = assay: Anticonvulsant activity in ip dosed Swiss albino mouse assessed as protection against maximal electroshock-induced tonic-clonic seizure spread measured after 4 hrs by MES test; format: functional; conditions: read-out: MED
Summary of the method: (§3)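 Swiss albino mice pre-screened 24 h earlier with 50 mA, 60 Hz, 0.2 s corneal shock; saline drop in eyes. Compounds in 0.5% sodium carboxymethylcellulose given i.p. at 30, 100 and 300 mg/kg; MES applied after 0.5 h and 4 h. Protection = abolition of hind limb tonic extensor component in half or more of four mice.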

Mus musculus [7] = assay: Anticonvulsant activity in Swiss albino mouse assessed as protection against maximal electroshock-induced seizures at 100 mg/kg, po administered 60 mins prior to maximal electroshock exposure by MES test; format: functional; summary of the method: as §2
Mus musculus [8] = assay: Anticonvulsant activity in ip dosed Swiss albino mouse assessed as protection against pentylenetetrazole-induced seizures after 0.5 hrs; format: functional; conditions: read-out: MED
Summary of the method: (§4)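 Compounds in 0.5% sodium carboxymethylcellulose injected i.p. at 30, 100, 300 mg/kg (four mice per dose); at 0.5 h or 4 h, pentylenetetrazol 70 mg/kg given s.c. as 0.5% solution in posterior midline. Observation 30 min; absence of clonic spasm in half or more of animals scored as protection.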

Mus musculus [9] = assay: Anticonvulsant activity in ip dosed Swiss albino mouse assessed as protection against maximal electroshock-induced tonic-clonic seizure spread measured after 0.5 hrs by MES test; format: functional; conditions: read-out: MED; summary of the method: as §3
Mus musculus [10] = assay: Neurotoxicity in Swiss albino mouse assessed as minimal motor impairment at 300 mg/kg, ip after 0.5 hrs by rotarod test; format: toxicity, organism-based; design: dose 300 mg/kg, route intraperitoneal; conditions: in vivo
Summary of the method: (§5)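 Rotarod minimal motor impairment: mice trained on 3.2 cm rod at 10 rpm; i.p. doses of 30, 100 and 300 mg/kg, four mice each, tested at 0.5 h and 4 h. Neurotoxicity = failure to stay on rod at least 1 min in each of three trials.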

Mus musculus [11] = assay: Anticonvulsant activity in ip dosed Swiss albino mouse assessed as protection against pentylenetetrazole-induced seizures after 4 hrs; format: functional; conditions: read-out: MED; summary of the method: as §4
Mus musculus [12] = assay: Neurotoxicity in Swiss albino mouse assessed as minimal motor impairment at 300 mg/kg, ip after 4 hrs by rotarod test; format: toxicity, organism-based; design: dose 300 mg/kg, route intraperitoneal; conditions: in vivo; summary of the method: as §5
Rattus norvegicus [13] = assay: Increase in GABA level in Wistar rat whole brain at 30 mg/kg, po for 7 days measured at 4 hrs after last drug dose per 100 mg of tissue (reference value: 49.2 +/- 3.01 ug); format: functional
Rattus norvegicus [14] = assay: Increase in GABA level in Wistar rat whole brain at 100 mg/kg, ip after 2 hrs measured per 100 mg of tissue (reference value: 46.8 +/- 6.03 ug); format: functional; conditions: route intraperitoneal
Summary of the method: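 Adult Wistar rats, six per group, given 100 mg/kg i.p. (clobazam 30 mg/kg p.o. reference); decapitated 2 h later, whole brains put into ice-cold 80% ethanol and GABA determined enzymatically in tissue extracts. Mean ± SEM; Student's t test versus control.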

Mus musculus [15] = assay: Anticonvulsant activity in Swiss albino mouse assessed as protection against pentylenetetrazole-induced seizures at 300 mg/kg, ip after 0.5 hrs; format: functional, organism-based; design: dose 300 mg/kg; summary of the method: as §4
Mus musculus [16] = assay: Anticonvulsant activity in Swiss albino mouse assessed as seizure latency to onset of clonus at 100 mg/kg, po administered 60 mins prior to pentylenetetrazole challenge (reference value: 1.54 +/- 0.90 mins); format: functional
[17] = Displacement of [3H]BTX-B from neurotoxin site 2 of voltage-gated sodium channel in rat cerebral cortex synaptoneurosomes by scintillation counting analysis; format: tissue-based
Rattus norvegicus [18] = organism: Rattus norvegicus; assay: Displacement of [3H]BTX-B from neurotoxin site 2 of voltage-gated sodium channel in rat cerebral cortex synaptoneurosomes at 100 uM by scintillation counting analysis; format: tissue-based
Mus musculus [19] = organism: Mus musculus; assay: Protective index, ratio of TD50 for Swiss albino mouse to ED50 for anticonvulsant activity in PTZ-treated Swiss albino mouse
Mus musculus [20] = assay: Anticonvulsant activity in ip dosed Swiss albino mouse assessed as protection against pentylenetetrazole-induced seizure measured at the time of peak effect during phase 2 trials; format: functional; summary of the method: as §1
Mus musculus [21] = assay: Anticonvulsant activity in Swiss albino mouse assessed as protection against PTZ-induced seizure at 100 mg/kg, po administered 60 mins prior to pentylenetetrazole challenge; format: functional
Mus musculus [22] = assay: Anticonvulsant activity in Swiss albino mouse assessed as protection against maximal electroshock-induced seizures at 30 mg/kg, po administered 60 mins prior to maximal electroshock exposure by MES test; format: functional
Mus musculus [23] = assay: Neurotoxicity in Swiss albino mouse assessed as minimal motor impairment at 100 mg/kg, ip after 4 hrs by rotarod test; format: toxicity, organism-based; design: dose 100 mg/kg, route intraperitoneal; conditions: in vivo; summary of the method: as §5
Mus musculus [24] = assay: Anticonvulsant activity in Swiss albino mouse assessed as decrease in time duration of hind limb tonic extenstion at 30 mg/kg, po administered 60 mins prior to maximal electroshock exposure by MES test; format: functional, organism-based; design: dose 30 mg/kg; conditions: Hindlimb
Mus musculus [25] = assay: Neurotoxicity in Swiss albino mouse assessed as minimal motor impairment at 100 mg/kg, ip after 0.5 hrs by rotarod test; format: toxicity, organism-based; design: dose 100 mg/kg, route intraperitoneal; conditions: in vivo; summary of the method: as §5
Mus musculus [26] = assay: Anticonvulsant activity in Swiss albino mouse assessed as protection against maximal electroshock-induced tonic-clonic seizure spread measured at 300 mg/kg, ip after 4 hrs by MES test; format: functional, organism-based; design: dose 300 mg/kg; summary of the method: as §3
Mus musculus [27] = assay: Anticonvulsant activity in Swiss albino mouse assessed as protection against maximal electroshock-induced tonic-clonic seizure spread measured at 300 mg/kg, ip after 0.5 hrs by MES test; format: functional, organism-based; design: dose 300 mg/kg
Summary of the method: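 Groups of four mice, screened 24 h beforehand with corneal shock (50 mA, 60 Hz, 0.2 s), saline drop in each eye. Test doses of 30, 100 or 300 mg/kg ip were suspended in 0.5% sodium carboxymethylcellulose. The shock was applied 0.5 h and 4.0 h after dosing. Protection: abolition of hind-limb tonic extension in half or more of the animals.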

Rattus norvegicus [28] = assay: Increase in GABA level in Wistar rat whole brain at 30 mg/kg, po after 2 hrs measured per 100 mg of tissue (reference value: 46.8 +/- 6.03 ug); format: functional

NC1NC(=S)NN=C1n1c(-c2ccccc2)c(C(=O)O)c2cc(C(F)(F)F)ccc21 (configuration not stated)
TD50 [1]: 100 mg/kg

CCCC(CCC)C(=O)[O-].[Na+] [VALPROATE SODIUM]
Activity (Mus musculus [2]): Non-toxic
Activity (Mus musculus [3]): 100%

NC(=O)c1c(-c2ccccc2)n(C2=NNC(=S)NC2N)c2ccc([N+](=O)[O-])cc12 (configuration not stated)
Time (Mus musculus [4]): 12.7 s
ED50 (Mus musculus [5]): 24 mg/kg
minimal effective dose (Mus musculus [6]): 30 mg/kg
Activity (Mus musculus [7]): 50%
minimal effective dose (Mus musculus [8]): 300 mg/kg
minimal effective dose (Mus musculus [9]): 30 mg/kg
Activity (Mus musculus [2]): Non-toxic
Activity (Mus musculus [10]): Non-toxic
minimal effective dose (Mus musculus [11]): 300 mg/kg
Activity (Mus musculus [12]): Non-toxic
Activity (Rattus norvegicus [13]): 88.4 µg
Activity (Rattus norvegicus [14]): 85.4 µg
TD50 [1]: 125 mg/kg

NC1NC(=S)NN=C1n1c(-c2ccccc2)c(S(N)(=O)=O)c2cc(F)ccc21 (configuration not stated)
TD50 [1]: 225 mg/kg

CC(=O)c1c(-c2ccccc2)n(C2=NNC(=S)NC2N)c2ccc(C(F)(F)F)cc12 (configuration not stated)
Time (Mus musculus [4]): 13.5 s
ED50 (Mus musculus [5]): 40 mg/kg
minimal effective dose (Mus musculus [6]): 30 mg/kg
Activity (Mus musculus [7]): 33.3%
Activity (Mus musculus [15]): inactive
minimal effective dose (Mus musculus [9]): 30 mg/kg
Activity (Mus musculus [10]): Non-toxic
minimal effective dose (Mus musculus [11]): 300 mg/kg
Activity (Mus musculus [12]): Non-toxic
Activity (Rattus norvegicus [13]): 79.1 µg
Activity (Rattus norvegicus [14]): 75.4 µg
TD50 [1]: 95 mg/kg

CC(=O)c1c(-c2ccccc2)n(C2=NNC(=S)NC2N)c2ccc(F)cc12 (configuration not stated)
Time (Mus musculus [4]): 5.4 s
ED50 (Mus musculus [5]): 7 mg/kg
Time (Mus musculus [16]): 9.8 min
minimal effective dose (Mus musculus [6]): 30 mg/kg
IC50 [17]: 108 µM
inhibition (Rattus norvegicus [18]): 50.4%
Activity (Mus musculus [7]): 100%
minimal effective dose (Mus musculus [8]): 100 mg/kg
minimal effective dose (Mus musculus [9]): 30 mg/kg
Activity (Mus musculus [2]): Non-toxic
Ratio TD50/ED50 (Mus musculus [19]): 3.39
Activity (Mus musculus [10]): Non-toxic
minimal effective dose (Mus musculus [11]): 100 mg/kg
Activity (Mus musculus [12]): Non-toxic
Activity (Rattus norvegicus [13]): 110 µg
ED50 (Mus musculus [20]): 68 mg/kg
Activity (Mus musculus [21]): 83.3%
Activity (Rattus norvegicus [14]): 93.5 µg
TD50 [1]: 290 mg/kg

O=C1NC(=O)C(c2ccccc2)(c2ccccc2)N1 [PHENYTOIN]
minimal effective dose (Mus musculus [6]): 30 mg/kg
IC50 [17]: 126 µM
inhibition (Rattus norvegicus [18]): 49.6%
Activity (Mus musculus [22]): 100%
Activity (Mus musculus [23]): Non-toxic
minimal effective dose (Mus musculus [9]): 30 mg/kg
Activity (Mus musculus [2]): Non-toxic
inhibition (Mus musculus [24]): Active
Activity (Mus musculus [25]): Non-toxic

NC1NC(=S)NN=C1n1c(-c2ccccc2)c(S(N)(=O)=O)c2cc(Cl)ccc21 (configuration not stated)
TD50 [1]: 185 mg/kg

CCC1(C)CC(=O)NC1=O (configuration not stated) [ETHOSUXIMIDE]
ED50 (Mus musculus [5]): > 1000 mg/kg
minimal effective dose (Mus musculus [8]): 100 mg/kg
Activity (Mus musculus [26]): inactive
Activity (Mus musculus [27]): inactive
minimal effective dose (Mus musculus [11]): 300 mg/kg
ED50 (Mus musculus [20]): 130 mg/kg

CN1C(=O)CC(=O)N(c2ccccc2)c2cc(Cl)ccc21 [CLOBAZAM]
Activity (Rattus norvegicus [28]): 101 µg
Activity (Rattus norvegicus [13]): 110 µg

NC1NC(=S)NN=C1n1c(-c2ccccc2)c(C(=O)O)c2cc([N+](=O)[O-])ccc21 (configuration not stated)
TD50 [1]: 180 mg/kg
